Source: ChEMBL document CHEMBL1125554, “Studies on pyridonecarboxylic acids. 1. Synthesis and antibacterial evaluation of 7-substituted-6-halo-4-oxo-4H-[1,3]thiazeto[3,2-a]quinoline-3-carboxylic acids” (J Med Chem, 1992)
≈ marks a conversion by molar mass, not a printed value.

Assays:
Format in all cases: functional
[1] = test system: Escherichia coli; assay: In vitro antibacterial activity against Escherichia coli NIH JC-2; settings: Escherichia coli; read-out: MIC
How it was run: (§1)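 MIC (μg/mL) by 2-fold agar dilution on Sensitivity Test agar, following the Japan Society of Chemotherapy MIC Committee method. Inocula were about 10⁶ cfu/mL. Growth was read after 20 h incubation at 37 °C.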

[2] = test system: Serratia marcescens; assay: In vitro antibacterial activity against Serratia marcescens IFO 3736; settings: Serratia marcescens, IFO 3736; read-out: MIC; how it was run: as §1
[3] = test system: Micrococcus luteus; assay: In vitro antibacterial activity against Micrococcus luteus ATCC 9341; settings: Micrococcus luteus, ATCC 9341; read-out: MIC; how it was run: as §1
[4] = test system: Pseudomonas aeruginosa; assay: In vitro antibacterial activity against Pseudomonas aeruginosa E-2; settings: Pseudomonas aeruginosa; read-out: MIC; how it was run: as §1
[5] = test system: Klebsiella pneumoniae; assay: In vitro antibacterial activity against Klebsiella pneumoniae K-1966; settings: Klebsiella pneumoniae; read-out: MIC; how it was run: as §1
[6] = test system: Staphylococcus aureus; assay: In vitro antibacterial activity against Staphylococcus aureus 209P JC-1; settings: Staphylococcus aureus; read-out: MIC; how it was run: as §1
[7] = test system: Shigella flexneri; assay: In vitro antibacterial activity against Shigella flexneri 2a EW-10; settings: Shigella flexneri; read-out: MIC; how it was run: as §1
[8] = species: Mus musculus; assay: Compound was evaluated for oral efficacy on systemic infections in mice by Escherichia coli KC-14
How it was run: (§2)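 Male ddY mice (20 ± 2 g), seven per dose group. Challenge was intraperitoneal, 0.5 mL of bacteria suspended in 5% gastric mucin: E. coli KC-14 at 4.3 × 10⁴ cfu/mL or P. aeruginosa E-2 at 2.88 × 10⁵ cfu/mL. Drug was suspended in 0.5% HPC-SL and given orally 2 h (E. coli) or 1 h (P. aeruginosa) after challenge. ED50 was calculated by Probit from 7-day survival.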

[9] = species: Mus musculus; assay: Compound was evaluated for oral Pseudomonas aeruginosa E-2; how it was run: as §2

Compound | MIC [1] [µg/mL] | MIC [2] [µg/mL] | MIC [3] [µg/mL] | MIC [4] [µg/mL] | MIC [5] [µg/mL] | MIC [6] [µg/mL] | MIC [7] [µg/mL] | ED50 [8] [mg/kg] | ED50 [9] [mg/kg]
Cl.O.O=C(O)c1c2n(c3cc(N4CCNCC4)c(F)cc3c1=O)CS2 | 0.1 | 0.1 | 25 | 0.78 | 0.05 | 0.05 | 0.025 |  | 
CCC1Sc2c(C(=O)O)c(=O)c3cc(F)c(N4CCN(C)CC4)cc3n21 (centres undefined) |  | 0.78 (≈ 2.07 µM) |  |  |  | 0.2 (≈ 0.53 µM) |  |  | 
CCOC(=O)c1c2n(c3cc(N4CCN(C)CC4)c(F)cc3c1=O)C(c1ccccc1)S2 (centres undefined) |  |  |  |  |  |  |  | 0.89 | 18.1
CC1Sc2c(C(=O)O)c(=O)c3cc(Cl)c(N4CCNCC4)cc3n21 (centres undefined) | 0.05 (≈ 0.137 µM) | 0.1 (≈ 0.273 µM) | 1.56 (≈ 4.26 µM) | 1.56 (≈ 4.26 µM) | 0.025 (≈ 0.0683 µM) | 0.1 (≈ 0.273 µM) | 0.0125 (≈ 0.0342 µM) |  | 
CN1CCN(c2cc3c(cc2F)c(=O)c(C(=O)O)c2n3C(c3ccc(F)cc3F)S2)CC1 (centres undefined) | 0.39 (≈ 0.845 µM) | 12.5 (≈ 27.1 µM) | 6.25 (≈ 13.5 µM) | 3.13 (≈ 6.78 µM) | 0.78 (≈ 1.69 µM) | 1.56 (≈ 3.38 µM) | 0.78 (≈ 1.69 µM) |  | 
O=C(O)c1c2n(c3cc(N4CCNCC4)c(F)cc3c1=O)C(c1ccccc1F)S2 (centres undefined) | 0.39 (≈ 0.908 µM) | 12.5 (≈ 29.1 µM) | 12.5 (≈ 29.1 µM) | 3.13 (≈ 7.29 µM) | 0.78 (≈ 1.82 µM) | 1.56 (≈ 3.63 µM) | 0.78 (≈ 1.82 µM) |  | 
CCOC(=O)c1c2n(c3cc(N4CCN(CC(C)=O)CC4)c(F)cc3c1=O)C(C)S2 (centres undefined) |  |  |  |  |  |  |  | 0.78 | 27
CC1Sc2c(C(=O)O)c(=O)c3cc(F)c(-n4ccnc4)cc3n21 (centres undefined) | 0.2 (≈ 0.604 µM) | 0.78 (≈ 2.35 µM) | 6.25 (≈ 18.9 µM) | 3.13 (≈ 9.45 µM) | 0.1 (≈ 0.302 µM) | 0.39 (≈ 1.18 µM) | 0.1 (≈ 0.302 µM) |  | 

More lines, main results first:

MIC [1] [µg/mL] | MIC [2] [µg/mL] | MIC [3] [µg/mL] | MIC [4] [µg/mL] | MIC [5] [µg/mL] | MIC [6] [µg/mL] | MIC [7] [µg/mL] | Compound | ED50 [8] [mg/kg] | ED50 [9] [mg/kg]
0.05 (≈ 0.128 µM) | 0.19 (≈ 0.488 µM) | 1.56 (≈ 4.01 µM) | 0.78 (≈ 2 µM) | 0.05 (≈ 0.128 µM) | 0.05 (≈ 0.128 µM) | 0.025 (≈ 0.0642 µM) | C=CCN1CCN(c2cc3c(cc2F)c(=O)c(C(=O)O)c2n3C(C)S2)CC1 (centres undefined) |  | 
0.2 (≈ 0.547 µM) | 0.39 (≈ 1.07 µM) | 6.25 (≈ 17.1 µM) | 1.56 (≈ 4.26 µM) | 0.2 (≈ 0.547 µM) | 0.2 (≈ 0.547 µM) | 0.1 (≈ 0.273 µM) | CN1CCN(c2cc3c(cc2Cl)c(=O)c(C(=O)O)c2n3CS2)CC1 |  | 
0.025 (≈ 0.0608 µM) | 0.05 (≈ 0.122 µM) | 3.13 (≈ 7.61 µM) | 0.2 (≈ 0.486 µM) | 0.025 (≈ 0.0608 µM) | 0.2 (≈ 0.486 µM) | 0.025 (≈ 0.0608 µM) | O=C(O)c1c2n(c3cc(N4CCNCC4)c(F)cc3c1=O)C(c1ccccc1)S2 (centres undefined) |  | 
0.025 (≈ 0.0582 µM) | 0.39 (≈ 0.908 µM) | 1.56 (≈ 3.63 µM) | 0.39 (≈ 0.908 µM) | 0.0125 (≈ 0.0291 µM) | 0.2 (≈ 0.466 µM) | 0.025 (≈ 0.0582 µM) | O=C(O)c1c2n(c3cc(N4CCNCC4)c(F)cc3c1=O)C(c1ccc(F)cc1)S2 (centres undefined) |  | 
0.1 (≈ 0.254 µM) | 0.39 (≈ 0.991 µM) | 0.78 (≈ 1.98 µM) | 1.56 (≈ 3.97 µM) | 0.1 (≈ 0.254 µM) | 0.1 (≈ 0.254 µM) | 0.05 (≈ 0.127 µM) | CC1Sc2c(C(=O)O)c(=O)c3cc(F)c(N4CCN(CCO)CC4)cc3n21 (centres undefined) |  | 
0.1 (≈ 0.285 µM) | 0.39 (≈ 1.11 µM) | 1.56 (≈ 4.45 µM) | 0.39 (≈ 1.11 µM) | 0.1 (≈ 0.285 µM) | 0.1 (≈ 0.285 µM) | 0.1 (≈ 0.285 µM) | CC1Sc2c(C(=O)O)c(=O)c3cc(F)c(N4CCOCC4)cc3n21 (centres undefined) |  | 
0.025 (≈ 0.0688 µM) | 0.05 (≈ 0.138 µM) | 1.56 (≈ 4.29 µM) | 0.39 (≈ 1.07 µM) | 0.025 (≈ 0.0688 µM) | 0.1 (≈ 0.275 µM) | 0.0125 (≈ 0.0344 µM) | CC1Sc2c(C(=O)O)c(=O)c3cc(F)c(N4CCN(C)CC4)cc3n21 (centres undefined) | 0.97 | 8.84
0.1 (≈ 0.263 µM) | 0.1 (≈ 0.263 µM) | 3.13 (≈ 8.24 µM) | 1.56 (≈ 4.11 µM) | 0.025 (≈ 0.0658 µM) | 0.2 (≈ 0.526 µM) | 0.1 (≈ 0.263 µM) | CC1Sc2c(C(=O)O)c(=O)c3cc(Cl)c(N4CCN(C)CC4)cc3n21 (centres undefined) |  | 
